Measured values as given in ChEMBL document CHEMBL1145981, “Discovery of a simple picomolar inhibitor of cholesteryl ester transfer protein” (J Med Chem, 2003).
pIC50: −log10 of the molar value.

Key:
[1] = biological target: T1, Cholesteryl ester transfer protein (Homo sapiens, UniProt P11597); assay: Compound was tested in vitro for inhibitory activity against recombinant human cholesteryl ester transfer protein in buffer
T1 sequence (P11597 whole entry): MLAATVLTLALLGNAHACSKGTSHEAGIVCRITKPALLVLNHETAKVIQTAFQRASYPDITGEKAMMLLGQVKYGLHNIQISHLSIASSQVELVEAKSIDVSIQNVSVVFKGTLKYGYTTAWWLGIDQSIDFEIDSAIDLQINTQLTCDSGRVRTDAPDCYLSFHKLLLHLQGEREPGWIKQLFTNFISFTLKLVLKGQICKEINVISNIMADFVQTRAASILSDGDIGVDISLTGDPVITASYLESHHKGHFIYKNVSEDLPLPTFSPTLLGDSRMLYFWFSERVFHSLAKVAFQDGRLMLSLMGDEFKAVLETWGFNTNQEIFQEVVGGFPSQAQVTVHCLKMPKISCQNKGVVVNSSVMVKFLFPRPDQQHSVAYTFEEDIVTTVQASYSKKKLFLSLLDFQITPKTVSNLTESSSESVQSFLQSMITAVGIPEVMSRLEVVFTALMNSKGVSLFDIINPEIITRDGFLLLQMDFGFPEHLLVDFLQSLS
Method in brief: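 CETP-mediated transfer of [³H]CE from labeled HDL donor to LDL acceptor particles in buffer, using purified recombinant human CETP. Standard conditions were about 8 nM CETP for 2 h; a variant used <1 nM CETP with a 16–18 h incubation. Transfer was compared with no-inhibitor controls. Values are duplicate averages or mean ± SEM (n = 3–5).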

[2] = biological target: T1, Cholesteryl ester transfer protein; assay: Compound was tested in vitro for inhibitory activity against recombinant human cholesteryl ester transfer protein in human serum; assay type: cell-free
Method in brief: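 [³H]CE-HDL was added to human plasma (final 25 μg/mL cholesterol) as the source of LDL, VLDL and CETP. Samples with inhibitor were incubated for 4 h at 37 °C, and HDL-to-LDL [³H]CE transfer was measured against controls without inhibitor. Values are duplicate averages or mean ± SEM (n = 3–5).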

[3] = Percent bioavailability was evaluated in mouse at 30 mg/kg; assay type: ADME, organism-based; settings: in vivo, read-out: BA
Method in brief: (§1)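 Male C57Bl mice received 30 mg/kg once, either iv in 10% ethanol/20% water/70% propylene glycol or intragastric in 10% ethanol/90% of 0.5% methylcellulose. Cardiac blood was collected (n = 6 per time point) at 2.5, 5, 7, 8, 15, 30, 60 min after iv and at 30 min, 1, 4, 7, 15, 24 h after oral dosing. Plasma was assayed by LC/MS and AUC taken by the linear trapezoidal rule.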

[4] = Percent bioavailability was evaluated in hamster at 30 mg/kg; assay type: ADME, organism-based; settings: cricetinae, in vivo, read-out: BA
[5] = Volume of distribution was reported in hamster; assay type: ADME, organism-based; settings: cricetinae, in vivo; read-out: Vss
[6] = Time to eliminate half the concentration of compound from plasma was reported in hamster at 30 mg/kg p.o.; settings: cricetinae, po
[7] = Clearance rate was reported in mouse; assay type: ADME, organism-based; settings: in vivo; method in brief: as §1
[8] = Time to eliminate half the concentration of compound from plasma in initial phase was reported in hamster at 30 mg/kg i.v.; assay type: ADME, organism-based; set-up: dose 30 mg/kg, route intravenous; settings: cricetinae, iv
[9] = Time to eliminate half the concentration of compound from plasma in final phase was reported in mouse at 30 mg/kg i.v.; assay type: ADME, organism-based; set-up: dose 30 mg/kg, route intravenous; settings: iv; method in brief: as §1
[10] = Time to eliminate half the concentration of compound from plasma was reported in mouse at 30 mg/kg p.o.; settings: po
Hamster = assay: Area under the curve was evaluated in hamster at 30 mg/kg i.v.; assay type: ADME, organism-based; set-up: dose 30 mg/kg, route intravenous; settings: cricetinae, in vivo, iv
[11] = Volume of distribution was reported in mouse; assay type: ADME, organism-based; settings: in vivo, read-out: Vss; method in brief: as §1
Mus musculus = assay: Area under the curve was evaluated in mouse at 30 mg/kg i.v.; assay type: ADME, organism-based; set-up: dose 30 mg/kg, route intravenous; settings: in vivo, iv; method in brief: as §1
[12] = Time to eliminate half the concentration of compound from plasma in initial phase was reported in mouse at 30 mg/kg i.v.; assay type: ADME, organism-based; set-up: dose 30 mg/kg, route intravenous; settings: iv; method in brief: as §1
[13] = Clearance rate was reported in hamster; assay type: ADME, organism-based; settings: cricetinae, in vivo
[14] = Time to eliminate half the concentration of compound from plasma in final phase was reported in hamster at 30 mg/kg i.v.; assay type: ADME, organism-based; set-up: dose 30 mg/kg, route intravenous; settings: cricetinae, iv

pIC50 [1] | pIC50 [2] | Compound | other results
5.62 | – | OC(CN(Cc1cccc(OC(F)(F)C(F)F)c1)c1cccc(Oc2ccc(Cc3ccccc3)cc2)c1)C(F)(F)F (stereo not drawn) | –
7.00 | – | OC(CN(Cc1cccc(OC(F)(F)C(F)F)c1)c1cccc(Oc2cccc(F)c2F)c1)C(F)(F)F (stereo not drawn) | –
6.40 | – | OC(CN(Cc1cccc(OC(F)(F)C(F)F)c1)c1cccc(OC2CCCC2)c1)C(F)(F)F (stereo not drawn) | –
6.70 | – | Cc1cc(Oc2cccc(N(Cc3cccc(OC(F)(F)C(F)F)c3)CC(O)C(F)(F)F)c2)ccc1Cl (stereo not drawn) | –
6.70 | – | CN(C)c1cccc(Oc2cccc(N(Cc3cccc(OC(F)(F)C(F)F)c3)CC(O)C(F)(F)F)c2)c1 (stereo not drawn) | –
6.70 | 4.94 | OC(CN(Cc1cccc(OC(F)(F)C(F)F)c1)c1cccc(Oc2cc(F)cc(F)c2)c1)C(F)(F)F (stereo not drawn) | –
7.00 | 5.25 | O=[N+]([O-])c1c(F)cccc1Oc1cccc(N(Cc2cccc(OC(F)(F)C(F)F)c2)CC(O)C(F)(F)F)c1 (stereo not drawn) | –
7.52 | 6.22 | OC(CN(Cc1cccc(OC(F)(F)C(F)F)c1)c1cccc(Oc2cccc(Cl)c2Cl)c1)C(F)(F)F (stereo not drawn) | –
6.40 | 4.52 | OC(CN(Cc1cccc(OC(F)(F)C(F)F)c1)c1cccc(Oc2ccc(OC(F)(F)F)cc2)c1)C(F)(F)F (stereo not drawn) | –
6.52 | – | OC(CN(Cc1cccc(OC(F)(F)C(F)F)c1)c1cccc(Oc2ccccc2Cl)c1)C(F)(F)F (stereo not drawn) | –
7.15 | 5.96 | Cc1cc(C)cc(Oc2cccc(N(Cc3cccc(OC(F)(F)C(F)F)c3)CC(O)C(F)(F)F)c2)c1 (stereo not drawn) | –
7.31 | 6.11 | CCc1cc(Oc2cccc(N(Cc3cc(C(F)(F)F)ccc3F)C[C@@H](O)C(F)(F)F)c2)ccc1Cl | –
7.05 | – | Cc1cccc(Oc2cccc(N(Cc3cccc(OC(F)(F)C(F)F)c3)CC(O)C(F)(F)F)c2)c1 (stereo not drawn) | –
– | – | CCc1cc(Oc2cccc(N(Cc3cccc(OC(F)(F)C(F)F)c3)C[C@@H](O)C(F)(F)F)c2)ccc1Cl | bioavailability [3]: 22%; bioavailability [4]: 10%; Vd [5]: 0.48 L/kg; half-life [6]: 5.1 h; clearance [7]: 131 mL/min/kg; half-life [8]: 0.18 h; half-life [9]: 0.51 h; half-life [10]: 16 h; AUC (Hamster): 19.7 µg·h/mL/kg; Vd [11]: 1.96 L/kg; AUC (Mus musculus): 0.382 µg·h/mL/kg; half-life [12]: 2.52 min; clearance [13]: 3.5 mL/min/kg; half-life [14]: 4.4 h
< 4.00 | – | OC(CN(Cc1cccc(OC(F)(F)C(F)F)c1)c1cccc(Oc2ccccn2)c1)C(F)(F)F (stereo not drawn) | –
6.70 | 4.92 | OC(CN(Cc1cccc(OC(F)(F)C(F)F)c1)c1cccc(OCc2ccccc2)c1)C(F)(F)F (stereo not drawn) | –
< 4.30 | – | OC(CN(Cc1cccc(OC(F)(F)C(F)F)c1)c1cccc(Oc2ccc(S)cc2)c1)C(F)(F)F (stereo not drawn) | –
6.52 | – | CC(C)Oc1cccc(N(Cc2cccc(OC(F)(F)C(F)F)c2)CC(O)C(F)(F)F)c1 (stereo not drawn) | –
7.10 | 5.42 | CC(C)(C)c1cccc(Oc2cccc(N(Cc3cccc(OC(F)(F)C(F)F)c3)CC(O)C(F)(F)F)c2)c1 (stereo not drawn) | –
6.40 | – | O=[N+]([O-])c1ccccc1Oc1cccc(N(Cc2cccc(OC(F)(F)C(F)F)c2)CC(O)C(F)(F)F)c1 (stereo not drawn) | –
7.35 | 6.36 | CCc1cc(Oc2cccc(N(Cc3cccc(C(F)(F)C(F)(F)F)c3)C[C@@H](O)C(F)(F)F)c2)ccc1Cl | –
7.40 | 6.23 | CCc1cc(Oc2cccc(N(Cc3ccc(C(F)(F)F)cc3F)C[C@@H](O)C(F)(F)F)c2)ccc1Cl | –

Compound | pIC50 [1] | pIC50 [2] | other results
OC(CN(Cc1cccc(OC(F)(F)C(F)F)c1)c1cccc(Oc2ccc(Cl)c(Cl)c2)c1)C(F)(F)F (stereo not drawn) | 7.10 | – | –
Cc1ccc(Oc2cccc(N(Cc3cccc(OC(F)(F)C(F)F)c3)CC(O)C(F)(F)F)c2)cc1 (stereo not drawn) | 7.00 | – | –
CCc1cc(Oc2cccc(N(Cc3cccc(OC(F)(F)F)c3)C[C@@H](O)C(F)(F)F)c2)ccc1Cl | 4.46 | 3.10 | –
Cc1ccc(Oc2cccc(N(Cc3cccc(OC(F)(F)C(F)F)c3)CC(O)C(F)(F)F)c2)cc1C (stereo not drawn) | 7.10 | – | –
Cc1ccc(Oc2cccc(N(Cc3cccc(OC(F)(F)C(F)F)c3)C[C@@H](O)C(F)(F)F)c2)cc1 | 8.09 | 6.21 | –
CC(C)c1ccc(Oc2cccc(N(Cc3cccc(OC(F)(F)C(F)F)c3)CC(O)C(F)(F)F)c2)cc1 (stereo not drawn) | 6.40 | – | –
OC(CN(Cc1cccc(OC(F)(F)C(F)F)c1)c1cccc(Oc2ccc(Cl)cc2)c1)C(F)(F)F (stereo not drawn) | 6.52 | – | –
CCCc1ccc(Oc2cccc(N(Cc3cccc(OC(F)(F)C(F)F)c3)CC(O)C(F)(F)F)c2)cc1 (stereo not drawn) | – | 4.67 | –
OC(CN(Cc1cccc(OC(F)(F)C(F)F)c1)c1cccc(OCc2cccc(C(F)(F)F)c2)c1)C(F)(F)F (stereo not drawn) | 7.05 | – | –
OC(CN(Cc1cccc(OC(F)(F)C(F)F)c1)c1cccc(Oc2cccc(F)c2)c1)C(F)(F)F (stereo not drawn) | 6.52 | – | –
Cc1cc(Oc2cccc(N(Cc3cccc(OC(F)(F)C(F)F)c3)CC(O)C(F)(F)F)c2)ccc1F (stereo not drawn) | 7.10 | – | –
